Here are results for six molecules from ChEMBL document CHEMBL3286392, “Iron chelators in photodynamic therapy revisited: synergistic effect by novel highly active thiosemicarbazones” (ACS Med Chem Lett, 2014).

Data set [1] deals with HCT-116. In words: Dark cytotoxicity against human HCT116 cells expressing wild type p53 after 96 hrs by MTT assay. The conditions noted are these: HCT-116, 96 h. Format: cell-based. For orientation: Tetrazolium dyes change colour on reduction, which living cells bring about.
Data set [2] concerns HCT-116. In words: Dark cytotoxicity against p53-deficient human HCT116 cells after 96 hrs by MTT assay. In kind it is cell-based. The conditions noted are these: HCT-116, 96 h.
In data set [3] the test system is HCT-116. In words: Photocytotoxicity against human HCT116 cells expressing wild type p53 assessed as combination index incubated for 24 hrs followed by light irradiation measured after 24 hrs by MTS assay in presence of ALA. Format: functional. The procedure, abridged:
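HCT 116+/+ cells were treated with TSC at a range of concentrations plus ALA held at 1 mM. PpIX was irradiated at varied light doses, with doses increased in constant ratio. CI was calculated by the Chou–Talalay method as the summed doses in the combination divided by the dose of each therapy alone giving the same cytotoxic effect.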

The subject of data set [4] is HCT-116. Put plainly: Induction of 5-aminolevulinic acid-induced cellular PpIX formation in human HCT116 cells expressing wild type p53 at 50 uM by fluorescence plate reader analysis. Format: functional, cell-based.
Data set [5] concerns HCT-116. Put plainly: Photocytotoxicity against human HCT116 cells expressing wild type p53 incubated for 24 hrs followed by light irradiation measured after 24 hrs by MTS assay in presence of ALA and FeCl3. Format: functional, cell-based.
For another data set, the system named is Raji. Put plainly: Dark cytotoxicity against human Raji cells after 72 hrs by MTT assay. In kind it is cell-based.
The subject of the next data set is HeLa. In words: Dark cytotoxicity against human HeLa cells after 72 hrs by MTT assay. Format: cell-based.
The next data set has as its system NHDF. Put plainly: Dark cytotoxicity against human NHDF cells after 72 hrs by MTT assay. In kind it is cell-based.
A short description of data set [6]: Ratio of IC50 for human HCT116 cells expressing wild type p53 to IC50 for human NHDF cells. The following applies: HCT116 cells expressing wild type p53 and NHDF cells, read-out: Ratio IC50. In kind it is cell-based, HCT-116.
In data set [7] the test system is HCT-116. In words: Cytotoxicity against human HCT116 cells expressing wild type p53 assessed as cell death at 50 uM. Format: cell-based. The conditions noted are these: hct-116, 50 µM.
The subject of data set [8] is HCT-116. Put plainly: Induction of ROS generation in human HCT116 cells expressing wild type p53 at 8 nM after 24 hrs by spectrophotometry. Format: functional, cell-based.
Data set [9] relates to HCT-116. Put plainly: Induction of ROS generation in human HCT116 cells expressing wild type p53 at 4 uM after 24 hrs by spectrophotometry. Format: functional, cell-based.
A short description of data set [10]: Ratio of IC50 for p53-deficient human HCT116 cells to IC50 for human Raji cells. The following applies: hct-116. In kind it is cell-based.
For data set [11], the system named is HCT-116. In words: Induction of ROS generation in human HCT116 cells expressing wild type p53 at 1.6 nM after 24 hrs by spectrophotometry. Format: functional, cell-based.

Calls of active or inactive are those of the source. No cut-off for these calls is given here.

One may read the IC50 as the point on the concentration scale where inhibition reaches its midpoint. A low value points to greater potency in that assay. `CC(=O)N(O)CCCCCNC(=O)CCC(=O)N(O)CCCCCNC(=O)CCC(=O)N(O)CCCCCN` [DEFEROXAMINE]: the IC50 in the data set on HCT-116 [1] and with HCT-116 [2] was over 200000 nM throughout. Also, in the data set with HCT-116 [3], the CI stood at 1.01. Further, the result in the data set with HCT-116 [4] was inactive. In the data set with HCT-116 [5], the outcome was Active.

Regarding `Oc1cccc2ccc(/C=N/NC(=S)N3CCOCC3)nc12`, the IC50 in the data set with HCT-116 [1] is 3.84 nM; with HCT-116 [2], 16.8 nM; in the data set with Raji it was 21.2 nM; with HeLa it was 176 nM; with NHDF it was over 10000 nM. Also, the CI in the data set on HCT-116 [3] came to 0.08. In addition, the selectivity ratio in data set [6] came out at 2770. Further, the Activity result in the data set with HCT-116 [7] is listed as “Toxic”. For the same molecule, the result with HCT-116 [5] and in the data set on HCT-116 [8] was Active.

As for `CN(C)C(=S)N/N=C/c1c(O)ccc2cccnc12`, the IC50 in the data set with HCT-116 [1], in the data set on HCT-116 [2] and in the data set with NHDF was over 20000 nM in each case. For the same molecule, the CI with HCT-116 [3] came out at 6.08. In addition, the outcome in the data set with HCT-116 [4] was inactive. Besides, the outcome in the data set with HCT-116 [5] was Active.

Turning to `CCN1CCN(C(=S)N/N=C/c2ccccc2O)CC1`, the 50% inhibitory concentration (IC50) in the data set on HCT-116 [1] was over 20000 nM; with HCT-116 [2], over 20000 nM; in the data set with Raji, over 10000 nM; in the data set with HeLa, over 20000 nM; with NHDF, over 20000 nM. In addition, the CI in the data set with HCT-116 [3] was 0.95. Also, the result in the data set with HCT-116 [4] was inactive. In the data set with HCT-116 [5], the outcome was Active.

Consider `NC(=S)N/N=C/c1ncccc1N` [TRIAPINE], for which the midpoint of inhibition in the data set on HCT-116 [1], the IC50, lay at 1230 nM. Also, in the data set with HCT-116 [3], the CI is 0.85. The result in the data set on HCT-116 [5] and with HCT-116 [9] was Active.

Take `S=C(NN=C(c1ccccn1)c1ccccn1)N1CCN(c2ccccc2)CC1`: the half-inhibitory concentration (IC50) with HCT-116 [1] was 0.81 nM; in the data set on HCT-116 [2] it was 0.76 nM; in the data set on Raji, 0.32 nM; with HeLa, 570 nM; with NHDF it was 1.73 nM. The CI in the data set on HCT-116 [3] was 0.47. In addition, in [10], the “Ratio IC50” value was found to be 2.4. Moreover, the Activity entry with HCT-116 [7] was “Toxic”. Also, the result in the data set on HCT-116 [5] and in the data set with HCT-116 [11] was Active.
